Reference: ChEMBL document CHEMBL4840316, “Structure-based screening for the discovery of 1,2,4-oxadiazoles as promising hits for the development of new anti-inflammatory agents interfering with eicosanoid biosynthesis pathways” (Eur J Med Chem, 2021)
Calls of active or inactive are those of the source. The rule behind the calls is not given here.

Key:
[1] = target: T1, Prostaglandin G/H synthase 1 (Ovis aries) (UniProt P05979); assay: Inhibition of ovine COX-1 assessed as residual activity at 10 uM using arachidonic acid as substrate preincubated for 5 mins followed by substrate addition and measured after 5 mins by RP-HPLC method relative to control
T1 sequence (whole entry): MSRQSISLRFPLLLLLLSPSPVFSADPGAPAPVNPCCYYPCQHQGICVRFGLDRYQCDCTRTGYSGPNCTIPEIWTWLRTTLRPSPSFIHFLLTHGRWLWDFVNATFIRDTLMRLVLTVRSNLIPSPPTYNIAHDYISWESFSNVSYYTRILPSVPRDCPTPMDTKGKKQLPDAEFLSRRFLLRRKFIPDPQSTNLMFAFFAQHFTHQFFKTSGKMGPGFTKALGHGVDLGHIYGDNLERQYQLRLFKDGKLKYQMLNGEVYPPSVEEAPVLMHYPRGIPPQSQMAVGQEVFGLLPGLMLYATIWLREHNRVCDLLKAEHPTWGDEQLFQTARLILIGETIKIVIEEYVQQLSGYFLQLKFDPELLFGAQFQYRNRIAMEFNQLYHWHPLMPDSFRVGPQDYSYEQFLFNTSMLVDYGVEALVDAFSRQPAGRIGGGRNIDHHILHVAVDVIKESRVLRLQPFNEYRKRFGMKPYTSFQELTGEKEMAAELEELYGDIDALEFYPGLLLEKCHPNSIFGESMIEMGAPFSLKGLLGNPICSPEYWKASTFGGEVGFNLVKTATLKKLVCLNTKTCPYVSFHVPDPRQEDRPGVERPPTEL
In short: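 Ovine COX-1 (50 U/mL) or human recombinant COX-2 (20 U/mL) in 100 mM Tris pH 8 with 5 mM glutathione, 100 µM EDTA and 5 µM hemoglobin. Pre-incubated with compound or 0.1% DMSO for 5 min at room temperature, then 1 min at 37 °C. Started with AA (5 µM for COX-1, 2 µM for COX-2), run 5 min at 37 °C. 12-HHT measured by RP-HPLC.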

[2] = tested on: Mus musculus; assay: Antiinflammatory activity in zymosan-induced CD-1 mouse peritonitis model assessed as reduction in zymosan-induced neutrophil recruitment at 1 mg/kg, ip treated with compound for 30 mins after 4 hrs zymosan stimulation by ELISA; format: functional, organism-based
In short: (§1)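 Male CD-1 mice (10–14 wk, 25–30 g), n = 6/group, injected i.p. with boiled zymosan A (500 mg/kg in PBS). Compound (0.1–10 mg/kg, DMSO/saline 1:3) given i.p. 30 min afterwards. Peritoneal lavage with 2 mL PBS at 4 or 24 h. Total leukocytes counted by automated counter with trypan blue, normalized to exudate. Mean ± S.D.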

[3] = tested on: Mus musculus; assay: Antiinflammatory activity in zymosan-induced CD-1 mouse peritonitis model assessed as reduction in zymosan-induced TNF-alpha level in peritoneal exudate at 10 mg/kg, ip treated with compound for 30 mins after 4 hrs zymosan stimulation by ELISA; format: functional, organism-based
In short: (§2)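 Male CD-1 mice (10–14 wk, 25–30 g), n = 6/group. Zymosan A (500 mg/kg in PBS, boiled) given i.p.; test compound (0.1–10 mg/kg in DMSO/saline 1:3) i.p. 30 min later. Exudates collected by 2 mL PBS lavage at 4 or 24 h. Cells spun at 4 °C and cytokines in supernatant measured by sandwich ELISA at 450 nm. Values normalized to exudate levels, mean ± S.D.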

[4] = tested on: Mus musculus; assay: Antiinflammatory activity in zymosan-induced CD-1 mouse peritonitis model assessed as reduction in zymosan-induced TNF-alpha level in peritoneal exudate at 10 mg/kg, ip treated with compound for 30 mins after 24 hrs zymosan stimulation by ELISA; format: functional, organism-based; in short: as §2
[5] = tested on: Mus musculus; assay: Antiinflammatory activity in zymosan-induced CD-1 mouse peritonitis model assessed as reduction in zymosan-induced IL-1beta level in peritoneal exudate at 10 mg/kg, ip treated with compound for 30 mins after 4 hrs zymosan stimulation by ELISA; format: functional, organism-based; in short: as §2
[6] = target: T2, Prostaglandin E synthase (Homo sapiens, UniProt O14684); assay: Inhibition of mPGES-1 obtained from IL-beta stimulated human A549 cells microsomes assessed as residual activity by measuring conversion of PGH2 to PGE2 by cell-free RP-HPLC method; parameters: species or system Microsome
T2 sequence (O14684 whole entry): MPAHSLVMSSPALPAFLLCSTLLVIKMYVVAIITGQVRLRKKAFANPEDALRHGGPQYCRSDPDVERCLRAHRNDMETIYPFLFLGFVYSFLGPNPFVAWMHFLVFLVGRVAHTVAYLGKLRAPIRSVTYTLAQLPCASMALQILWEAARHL
In short: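 Microsomes from A549 cells stimulated with IL-1β (1 ng/ml) for 48 h. Diluted in 0.1 M potassium phosphate pH 7.4 with 2.5 mM glutathione. Pre-incubated 15 min on ice with compound (single 10 µM, or 0.03–10 µM for the curve) or 1% DMSO. 20 µM PGH2 added for 1 min; stopped with FeCl3/citric acid containing 11β-PGE2 standard. PGE2 measured by SPE and RP-HPLC. n = 3.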

[7] = tested on: Mus musculus; assay: Effect on IL-10 level in zymosan-induced CD-1 mouse peritonitis model in peritoneal exudate at 10 mg/kg, ip treated with compound for 30 mins after 4 to 24 hrs zymosan stimulation by ELISA; format: functional, organism-based; in short: as §2
[8] = tested on: Mus musculus; assay: Effect on IL-6 level in zymosan-induced CD-1 mouse peritonitis model in peritoneal exudate at 10 mg/kg, ip treated with compound for 30 mins after 4 to 24 hrs zymosan stimulation by ELISA; format: functional, organism-based; in short: as §2
[9] = tested on: Mus musculus; assay: Antiinflammatory activity in zymosan-induced CD-1 mouse peritonitis model assessed as reduction in zymosan-induced IL-1beta level in peritoneal exudate at 10 mg/kg, ip treated with compound for 30 mins after 24 hrs zymosan stimulation by ELISA; format: functional, organism-based; in short: as §2
[10] = tested on: Mus musculus; assay: Antiinflammatory activity in zymosan-induced CD-1 mouse peritonitis model assessed as reduction in zymosan-induced neutrophil recruitment at 10 mg/kg, ip treated with compound for 30 mins after 4 hrs zymosan stimulation by ELISA; format: functional, organism-based; in short: as §1

Structure (SMILES) | Activity [1] [%] | Activity [2] | Activity [3] | Activity [4] | Activity [5] | IC50 [6] [µM] | Activity [7] | Activity [8] | Activity [9] | Activity [10]
Oc1cccc(CCc2nc(-c3ccc(-c4ccsc4)cc3)no2)c1 | 47.7 |  |  |  |  |  |  |  |  | 
Oc1c(F)c(F)cc(-c2nc(-c3ccc(-c4ccsc4)cc3)no2)c1F |  | Active | Active | Active | Active | 3.6 | inactive | inactive | Active | Active
